Experimental data collected from several papers.
Each line is one published result; the experiments were not run side by side.
MAOB: Amine oxidase [flavin-containing] B (MAOB, Homo sapiens, UniProt P27338)
TNFAIP3: TNFAIP3 (Homo sapiens, UniProt P21580)
EDNRB: Endothelin receptor type B (EDNRB, Homo sapiens, UniProt P24530)

Structure (SMILES) | target | test | test system | setting | inhibition [%]
CN1CCN(CCCCOc2ccc3occc(=O)c3c2)CC1 | MAOB | enzyme activity, inhibitor, fluorescence | – | 10 µM | 20
COCc1c(-c2cc3cc(C)cc(OC)c3s2)c2c(N)ncnn2c1CN1CCNC(=O)C1 | MAOB | enzyme activity, inhibitor | – | 10 µM | 5
COc1cc(Nc2ncc(F)c(Nc3ccc4c(n3)NC(=O)C(C)(C)O4)n2)cc(OC)c1OC | NUAK family SNF1-like kinase 2 (NUAK2, Homo sapiens, UniProt Q9H093) | binding, competition with immobilised ligand | – | 10 µM | 97
CN(C)C(=O)COC(=O)Cc1ccc(OC(=O)c2ccc(NC(=N)N)cc2)cc1 | TNFAIP3 | enzyme activity, inhibitor | – | 10 µM | 4
COc1ccc(S(=O)(=O)N2CCCCC2)cc1C | EDNRB | ligand displacement, radioligand | – | 10 µM | < 30
N=C(N)c1ccc2cc(OC(=O)c3ccc(N=C(N)N)cc3)ccc2c1 | TNFAIP3 | enzyme activity, inhibitor | – | 10 µM | 13
C[C@H](C(=O)N[C@H]1COc2ccccc2[C@@H]1S(C)(=O)=O)c1ccc(F)cc1 | MAOB | enzyme activity, inhibitor | – | 10 µM | 11
Cc1ccc(OP(=O)(Oc2ccc(C)cc2)Oc2ccc(C)cc2)cc1 | Cholinesterase (Bche, Mus musculus, UniProt Q03311) | enzyme activity, inhibitor | mouse | oral, 240 mg/kg | 20
COc1ccc(S(=O)(=O)N(CC(=O)NO)CC(C)C)cc1 | Matrix metalloproteinase-9 (MMP9, Homo sapiens, UniProt P14780, Q279R) | enzyme activity, inhibitor | – | 1 nM | 27
O=C(Nc1cccnn1)N1CCN([C@@H]2CCOc3cc(C(F)(F)F)ccc32)CC1 | EDNRB | cell-free assay | – | 20 µM | -5
CC(C)C[C@H](NC(=O)[C@H]1O[C@@H]1C(=O)O)C(=O)NCCCCN=C(N)N | Cathepsin L2 (CTSV, Homo sapiens, UniProt O60911) | enzyme activity, inhibitor | – | 5 nM | 17
Cc1ncc(C)n2nc(/C=C/c3nc(N4CCCC4)cc(N4CCOCC4)n3)nc12 | Matrix metalloproteinase-9 (MMP9, Homo sapiens, UniProt P14780) | enzyme activity, inhibitor | – | 10 µM | 12
CN1CCN(CCOc2ccc3occc(=O)c3c2)CC1 | MAOB | enzyme activity, inhibitor, fluorescence | – | 10 µM | 12
CN(CCN1CCC(OC(=O)Nc2ccccc2-c2ccccc2)CC1)C(=O)c1ccc(CN2CCC(C(N)=O)CC2)cc1 | EDNRB | ligand displacement, radioligand | – | 1 µM | 11
